Results collected from several papers.
Compare with care: the assays were run in different laboratories.
KIT: Mast/stem cell growth factor receptor Kit (KIT, Homo sapiens, UniProt P10721)
KIT A829P: Mast/stem cell growth factor receptor Kit (KIT, Homo sapiens, UniProt P10721, A829P)
KIT L576P: Mast/stem cell growth factor receptor Kit (KIT, Homo sapiens, UniProt P10721, L576P)
KIT D816H: Mast/stem cell growth factor receptor Kit (KIT, Homo sapiens, UniProt P10721, D816H)
KIT T670I/V559D: Mast/stem cell growth factor receptor Kit (KIT, Homo sapiens, UniProt P10721, T670I/V559D)
KIT autoinhibited: Mast/stem cell growth factor receptor Kit, autoinhibited (KIT, Homo sapiens, UniProt P10721)
KIT V559D: Mast/stem cell growth factor receptor Kit (KIT, Homo sapiens, UniProt P10721, V559D)

Compound	target	assay	setting	remaining binding [%]
CN(C)c1ncc(F)c(-c2cnn3ncccc23)n1	KIT	binding	1 µM	100
Nc1ncc2c(n1)-c1c([nH]c3ccc(C#CC4CC4)cc13)CCCC2	KIT A829P	binding, competition with immobilised ligand	1 µM	72
N[C@@H]1CCN(c2nccc(-c3cnn4ncccc34)n2)C1	KIT L576P	binding	1 µM	97
O=c1nc(-c2ccccn2)sc2ccccc12	KIT D816H	binding, competition with immobilised ligand	1 µM	92
F[C@@H]1CCN(c2nccc(-c3cnn4ncccc34)n2)C1	KIT A829P	binding	1 µM	74
CCCCN(CCCC)C(=O)CN1C[C@@H](c2cc(OC)c3c(c2)OCO3)[C@H](C(=O)O)[C@H]1CC(C)(C)CCC	KIT T670I/V559D	cell-free assay, competition with immobilised ligand	1 µM	79
COc1cnc(Nc2cccc(S(N)(=O)=O)c2)nc1N1CCN(c2ccccc2)CC1	KIT autoinhibited	binding, competition with immobilised ligand	1 µM	90
O=C(NCCCN1CCOCC1)c1ccc(Nc2nccc(-c3cc4ccccc4s3)n2)cc1	KIT	binding, competition with immobilised ligand	1 µM	63
c1cnn2ncc(-c3ccnc(N4CCC45COC5)n3)c2c1	KIT T670I/V559D	binding	1 µM	84
O=C(NC[C@@H]1[C@H]2CN(C(=O)OCc3cc(C(F)(F)F)cc(C(F)(F)F)c3)C[C@@H]12)c1ccc2[nH]nnc2c1	KIT	cell-free assay, competition with immobilised ligand	1 µM	89
C[C@H]1CCN(c2nccc(-c3cnn4ncccc34)n2)C1	KIT D816H	binding	1 µM	84
CN1CCN(c2ccc(Nc3nccc(-c4ccccc4)n3)cc2C(F)(F)F)CC1	KIT V559D	binding	10 µM	0.05
Cc1cnc(Nc2ccc(C(=O)N3CCC(N4CCCC4)CC3)cc2)nc1-c1cc2ccccc2s1	Mast/stem cell growth factor receptor Kit (KIT, Homo sapiens, UniProt P10721, D816V)	binding, competition with immobilised ligand	1 µM	5.2
CN(C)c1nccc(-c2cnn3ncccc23)n1	Mast/stem cell growth factor receptor Kit (KIT, Homo sapiens, UniProt P10721, V559D/V654A)	binding	1 µM	100
O=C(Nc1c[nH]nc1C(=O)NC1CCNCC1)c1cc(F)cc(F)c1	KIT A829P	binding, competition with immobilised ligand	1 µM	92
C[C@@H](c1ccc(-n2cnc3c(N)ncnc32)cc1)N1CCc2nn(C)c(Cc3ccccc3)c2C1=O	KIT	binding, competition with immobilised ligand	0.1 µM	38
O=C(NS(=O)(=O)c1ccc(NCC2CCOCC2)c([N+](=O)[O-])c1)c1ccc(N2CCN(Cc3ccc(C(F)(F)F)cc3-c3ccc(Cl)cc3)CC2)cc1Oc1cnc2[nH]ccc2c1	KIT V559D	cell-free assay, competition with immobilised ligand	1 µM	100
O=C(c1ccc(Nc2nccc(-c3cc4ccccc4s3)n2)cc1)N1CCC(N2CCCC2)CC1	KIT V559D	binding, competition with immobilised ligand	1 µM	18
O=C(O)c1cc(-c2ccc(C3CCNCC3)cc2)c2ccc(-c3ccc(C(F)(F)F)cc3)cc2c1	KIT A829P	cell-free assay, competition with immobilised ligand	1 µM	100
CN(CCCC(F)(F)F)c1nccc(-c2cnn3ncccc23)n1	KIT V559D	binding	1 µM	100
NS(=O)(=O)c1cc(NC(=O)Cc2ccccc2)ccc1Oc1cccc(Cl)c1	KIT L576P	cell-free assay, competition with immobilised ligand	1 µM	78
C=CC(=O)N1CCC(C(=O)NCC(=O)N2CCN(c3nc(-c4cnc(N)nc4C(F)F)nc(N4CCOCC4)n3)CC2)CC1	KIT autoinhibited	binding, competition with immobilised ligand	1 µM	35
